19 molecules from ChEMBL document CHEMBL1143996, “Toward the development of chemoprevention agents (III): synthesis and anti-inflammatory activities of a new class of 5-glycylamino-2-substituted-phenyl-1,3-dioxacycloalkanes” (Bioorg Med Chem, 2008) can be followed below.

In general, inhibition in vivo refers to the share of the control response that was lost under treatment.

Data set [1] relates to Mus musculus. In words: Toxicity assessed as tail bleeding in Kunming mouse at 200 mg/kg, po after 5 mins. The data set is classed as organism-based. Details: dose 200 mg/kg, route oral. The note with it: in vivo. In short, it runs like this: (§1)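 Male mice (18–22 g) given a single oral dose, normal saline vehicle, n = 10. At set times after dosing, mouse restrained in a tube holder with tail protruding and a 2-mm tail cut made. Blood wiped away every 30 s until bleeding stopped; bleeding time recorded in s and compared with pre-dose values.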

For data set [2], the system named is Mus musculus. As to the kind of experiment: Toxicity assessed as tail bleeding in Kunming mouse at 200 mg/kg, po after 30 mins. The data set is classed as organism-based. Also noted: dose 200 mg/kg, route oral. The note with it: in vivo, 0.5 h. The essentials: as §1
Data set [3] deals with Mus musculus. As to the kind of experiment: Toxicity assessed as tail bleeding in Kunming mouse at 200 mg/kg, po after 60 mins. The class given is organism-based. Details: dose 200 mg/kg, route oral. The note with it: in vivo, 1 h. In short, it runs like this: as §1
Data set [4] deals with Mus musculus. In words: Toxicity assessed as tail bleeding in Kunming mouse at 200 mg/kg, po after 15 mins. The data set is classed as organism-based. Details: dose 200 mg/kg, route oral. The note with it: in vivo, 0.25 h. In short, it runs like this:
as §1

Data set [5] relates to Mus musculus. As to the kind of experiment: Antiinflammatory activity in Kunming mouse assessed as inhibition of xylene-induced ear edema at 20 mg/kg, po. The class given is functional.
Data set [6] concerns Mus musculus. In words: Antiinflammatory activity in Kunming mouse assessed as inhibition of xylene-induced ear edema at 30 mg/kg, po. The data set is classed as functional. The essentials:
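Male Kunming mice, 12 per group (tables give n = 11), dosed orally by gavage as a suspension in 0.5% carboxymethyl cellulose; CMC alone as vehicle control. After 30 min, 0.03 mL xylene applied to both surfaces of the right ear, with the left ear as control.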

Turning to `NCC(=O)N[C@H]1CCO[C@@H](c2cccc([N+](=O)[O-])c2)OC1`, the Time in the data set on Mus musculus [1] is 1.99 min; in the data set with Mus musculus [2] it was 2.05 min; in the data set on Mus musculus [3] it was 1.99 min; with Mus musculus [4], 1.99 min.

For the molecule `Cc1ccc([C@H]2OC[C@@H](NC(=O)CN)[C@@H](C)O2)cc1`, the Time in the data set with Mus musculus [1] came to 2 min; with Mus musculus [2] it was 2.02 min; with Mus musculus [3] it was 2 min; with Mus musculus [4], 2.04 min.

Consider `NCC(=O)N[C@H]1CO[C@@H](c2ccc(Cl)cc2)OC1`, for which the Time in the data set on Mus musculus [1] stood at 2.01 min; in the data set with Mus musculus [2], 2 min; with Mus musculus [3], 2 min; with Mus musculus [4] it was 2.01 min.

On to `C[C@H]1O[C@@H](c2ccc(Cl)cc2)OC[C@H]1NC(=O)CN`, for which the Time was 2.04 min with Mus musculus [1], 2 min in the data set on Mus musculus [2], 2.01 min in the data set with Mus musculus [3] and 2.01 min with Mus musculus [4].

As for `C[C@H]1O[C@@H](c2ccc([N+](=O)[O-])cc2)OC[C@H]1NC(=O)CN`, the Time was determined as 2 min in the data set on Mus musculus [1], 1.98 min in the data set with Mus musculus [2], 2.01 min with Mus musculus [3] and 2.02 min in the data set on Mus musculus [4].

For `Cc1ccc([C@H]2OC[C@@H](NC(=O)CN)CO2)cc1`, the Time in the data set on Mus musculus [1] worked out at 2 min; in the data set with Mus musculus [2] it was 1.99 min; in the data set with Mus musculus [3], 2 min; in the data set on Mus musculus [4], 2 min.

`C[C@H]1O[C@@H](c2ccc(Cl)cc2)OC[C@H]1N`: the inhibition in vivo at 20 mg/kg with Mus musculus [5] worked out at 66.7%.

For `CC(=O)Oc1ccccc1C(=O)O` [ASPIRIN], the inhibition in vivo at 30 mg/kg in the data set with Mus musculus [6] turned out to be 40.7%.

In the case of `NCC(=O)N[C@H]1CO[C@@H](c2ccccc2)OC1`, the Time was determined as 2 min in the data set with Mus musculus [1], 2.02 min in the data set with Mus musculus [2], 2.01 min in the data set with Mus musculus [3] and 2 min in the data set on Mus musculus [4].

`NCC(=O)N[C@H]1CCO[C@@H](c2ccc([N+](=O)[O-])cc2)OC1`: the Time in the data set on Mus musculus [1] amounted to 2 min; in the data set with Mus musculus [2] it was 2 min; with Mus musculus [3] it was 1.99 min; in the data set on Mus musculus [4] it was 2.05 min.

For `NCC(=O)N[C@H]1CCO[C@H](c2ccc(Cl)cc2)OC1`, the Time came to 2.02 min in the data set with Mus musculus [1], 2 min with Mus musculus [2], 1.99 min in the data set on Mus musculus [3] and 1.99 min with Mus musculus [4].

As to `C[C@H]1O[C@@H](c2ccccc2)OC[C@H]1NC(=O)CN`, the Time in the data set on Mus musculus [1] worked out at 2.02 min; with Mus musculus [2], 2.01 min; with Mus musculus [3], 2.03 min; in the data set with Mus musculus [4], 2 min.

Regarding `C[C@H]1O[C@@H](c2ccc([N+](=O)[O-])cc2)OC[C@H]1N`, the inhibition in vivo at 20 mg/kg with Mus musculus [5] worked out at 78.5%.

`C[C@H]1O[C@@H](c2cccc([N+](=O)[O-])c2)OC[C@H]1NC(=O)CN`: the Time in the data set with Mus musculus [1] came to 2.01 min; in the data set with Mus musculus [2], 1.98 min; in the data set on Mus musculus [3], 2 min; with Mus musculus [4], 2.01 min.

Take `NCC(=O)N[C@H]1CO[C@@H](c2cccc([N+](=O)[O-])c2)OC1`: the Time came out at 2 min in the data set on Mus musculus [1], 2.04 min in the data set with Mus musculus [2], 2.02 min in the data set on Mus musculus [3] and 2 min in the data set on Mus musculus [4].

Turning to `NCC(=O)N[C@H]1CCO[C@H](c2ccc([N+](=O)[O-])cc2)OC1`, the Time in the data set on Mus musculus [1] is 2.01 min; in the data set with Mus musculus [2] it was 2 min; in the data set with Mus musculus [3] it was 1.99 min; in the data set with Mus musculus [4] it was 2.01 min.

In the case of `NCC(=O)N[C@H]1CCO[C@@H](c2ccc(Cl)cc2)OC1`, the Time in the data set with Mus musculus [1] was determined as 1.99 min; in the data set on Mus musculus [2], 2.01 min; with Mus musculus [3] it was 2 min; with Mus musculus [4] it was 2.01 min.

Turning to `NCC(=O)N[C@H]1CO[C@@H](c2ccc([N+](=O)[O-])cc2)OC1`, the Time with Mus musculus [1] came out at 2.02 min; in the data set with Mus musculus [2], 2.04 min; in the data set on Mus musculus [3], 2.02 min; in the data set on Mus musculus [4] it was 2.01 min.

Regarding `NCC(=O)N[C@H]1CCO[C@H](c2cccc([N+](=O)[O-])c2)OC1`, the Time with Mus musculus [1] is 2.02 min; with Mus musculus [2] it was 2 min; in the data set with Mus musculus [3] it was 2.02 min; in the data set on Mus musculus [4], 2 min.
